In ChEMBL document CHEMBL1136762, “Methoxylation of desazadesferrithiocin analogues: enhanced iron clearing efficiency” (J Med Chem, 2003):

Assays:
[1] = Partition coefficient (logP); format: physicochemical; details: octanol/water
In short: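 Shake-flask octanol–water distribution coefficient at pH 7.4 (50 mM TRIS), not corrected for ionization. Quadruplicate samples were shaken overnight with 1-octanol at 22–24 °C and the layers settled 1–2 h before separation. Quantified by UV spectrometry and expressed as the log of the fraction in the octanol layer.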

Monkey [2] = test: Iron clearing activity when administered 150 uM/kg orally to Cebus apella Primates (n = 4) [% stool/% urine = 81/19]; format: functional
Monkey [3] = test: Iron clearing activity when administered 150 uM/kg orally to Cebus apella Primates (n = 4) [% stool/% urine = 70/30]; format: functional
Monkey [4] = test: Iron clearing activity when administered 150 uM/kg orally to Cebus apella Primates (n = 4) [% stool/% urine = 86/14]; format: functional

Structure (SMILES)	logP [1]	Efficiency (Monkey [2])	Efficiency (Monkey [3])	Efficiency (Monkey [4])
COc1ccc(C2=N[C@@H](C(=O)O)CS2)c(O)c1	-0.89	16.2%		
O=C(O)[C@H]1CSC(c2ccc(O)cc2O)=N1	-1.33		4.2%	
COc1ccc(C2=N[C@@](C)(C(=O)O)CS2)c(O)c1	-0.7		24.4%	
C[C@]1(C(=O)O)CSC(c2ccc(O)cc2O)=N1 [DEFERITRIN]	-1.05			13.4%
CC1(C)SC(c2ccc(O)cc2O)=N[C@H]1C(=O)O	-0.91		12.3%	
